# Assay results from different studies.
# Protocols differ between the studies behind these lines.
# Target: Vascular endothelial growth factor receptor 1 (FLT1, Homo sapiens, UniProt P17948)
SMILES,observed,action,method,tested at,measurement,value
CC(C)CC(=O)N1CCc2nc(-c3ccc(Br)cc3)nc(N(C)Cc3ccccc3)c2C1,cell-free assay,,competition with immobilised ligand,0.1 µM,remaining binding,100%
CCN(CC)c1ccc(C2=NNC(=O)CC2C)cc1[N+](=O)[O-] (centres unmarked),enzyme activity,inhibitor,,10 µM,remaining activity,104%
COc1cc(Cl)c(C(=O)N[C@@H](CN[C@H]2CC[C@@H](N)CC2)Cc2ccc(C#N)cc2)cc1-c1ccc(CN[C@H](C)c2ccc(C)cc2)o1,enzyme activity,inhibitor,,1 µM,remaining activity,102%
O=C(N[C@H]1CCCCC/C=C\C2C[C@@]2(C(=O)O)NC(=O)[C@@H]2C[C@@H](Oc3ccncc3)CN2C1=O)OC1CCCC1 (some centres unmarked),cell-free assay,,competition with immobilised ligand,1 µM,remaining binding,100%
CCCS(=O)(=O)Nc1ccc(F)c(C(=O)c2c[nH]c3ncc(-c4ccc(Cl)cc4)cc23)c1F,enzyme activity,inhibitor,,1 µM,inhibition,< 10%
O=C(Nc1cnn(-c2csc(C(=O)NC3COC3)c2)c1)Nc1c(F)cccc1Cl,enzyme activity,inhibitor,,5 µM,remaining activity,86.1%
Cc1ccc(C(=O)NCc2ccsc2)cc1C#Cc1cn(C(C)C)c2ncnc(N)c12,enzyme activity,inhibitor,,1 µM,activity vs control,-1%
Cc1ccc(Nc2nccc(N(C)c3ccc4c(C)n(C)nc4c3)n2)cc1S(N)(=O)=O,enzyme activity,inhibitor,,10 µM,inhibition,102%
COCCOc1nc(-c2ccc(Cl)nc2)nc2c1CN(C(=O)c1ncn3ccccc13)CC2,cell-free assay,,competition with immobilised ligand,0.1 µM,remaining binding,87%
CCOc1cc(-c2nncn2C)ccc1Nc1ncc2cc(C)nc(NCC(C)(C)C)c2n1,enzyme activity,inhibitor,FRET,1 µM,inhibition,< 15%
CNC(=O)c1cc(Oc2ccc(NC(=O)Nc3ccc(Cl)c(C(F)(F)F)c3)cc2)ccn1,cell-free assay,,,0.5 µM,remaining signal,50.5%
Cc1ccc(NC(=O)c2ccc(C)c(C(F)(F)F)c2)cc1C#Cc1nn(C2CCC(O)CC2)c2ncnc(N)c12 (centres unmarked),cell-free assay,,,10 µM,remaining signal,3%
Cc1cnc(NC2CCOCC2)nc1-n1cnc(C(=O)NC(CN)c2cc(F)cc(Cl)c2)c1 (centres unmarked),enzyme activity,inhibitor,radiometric,1 µM,remaining activity,92%
COc1cc(Nc2cnc(C#N)c(O[C@H](C)CN(C)C)n2)ncc1-c1cnn(C)c1,enzyme activity,inhibitor,radiometric,10 µM,remaining activity,31%
C=CC(=O)Nc1cc(Nc2nccc(Nc3cc(Cl)c(F)cc3C(C)(C)O)n2)c(OC)cc1N1CC[C@@H](N(C)C)C1,enzyme activity,inhibitor,,1 µM,inhibition,0%
Cc1cc(NC(=O)c2cccc3cc(-c4cccc5[nH]nc(N)c45)ccc23)ccc1F,enzyme activity,inhibitor,,0.1 µM,activity vs control,2%
CSc1cccnc1N1CCN(Cc2nc3ccccc3[nH]2)CC1,cell-free assay,,competition with immobilised ligand,1 µM,remaining binding,100%
CC(C)(C)c1nc(-c2cccc(NS(=O)(=O)c3c(F)cccc3F)c2F)c(-c2ccnc(N)n2)s1,enzyme activity,inhibitor,radiometric,1 µM,remaining activity,84%
CNC(=O)c1cc2c(Oc3ccc(NC(=O)C4(C(=O)Nc5ccc(F)cc5)CC4)cc3)ccnc2cc1OC,enzyme activity,inhibitor,radiometric,1 µM,inhibition,106%
Nc1nc(Nc2ccccc2)sc1C(=O)c1c(F)cccc1F,enzyme activity,inhibitor,,10 µM,remaining activity,17%
N#CCCc1ccc2c(c1)-c1[nH]c3ccc([N+](=O)[O-])cc3c1CC(=O)N2,cell-free assay,,,0.5 µM,remaining signal,99.7%
CO[C@@H](C)c1c(Nc2ccc([C@@H](N(C)C(=O)C3CCS(=O)(=O)CC3)C(F)(F)F)cc2)cnc2cc(Cl)nn12,cell-free assay,,competition with immobilised ligand,1 µM,remaining binding,85%
CCN(CC)CCNC(=O)c1c(C)[nH]c(/C=C2\C(=O)Nc3ccc(F)cc32)c1C,enzyme activity,inhibitor,,10 µM,inhibition,102%
Cc1nccc(COC(=O)N2C[C@@H]3[C@@H](CNC(=O)c4ccc5[nH]nnc5c4)[C@@H]3C2)n1,cell-free assay,,competition with immobilised ligand,1 µM,remaining binding,100%
Cc1sc(C(=O)NC2COC2)cc1-n1cc(NC(=O)Nc2c(F)cccc2Cl)cn1,enzyme activity,inhibitor,,10 µM,remaining activity,84.1%
O=S(=O)(NC1CCC(c2cc(F)ccc2F)(S(=O)(=O)c2ccc(Cl)cc2)CC1)C(F)(F)F (centres unmarked),cell-free assay,,competition with immobilised ligand,1 µM,remaining binding,86%
COc1cc2ncnc(Nc3ccc(Oc4ccccc4)cc3C)c2cc1OC,enzyme activity,inhibitor,,1 µM,inhibition,-2%
N#CC1(c2ccccn2)CCN(Cc2cc(C(=O)N3CCCC3)c(=O)n3ccccc23)CC1,cell-free assay,,competition with immobilised ligand,1 µM,remaining binding,100%
CNCc1ccc(-c2cc(-c3nc(-c4ccc(S(=O)(=O)C(C)C)cc4)cnc3N)on2)cc1,enzyme activity,inhibitor,,2 µM,inhibition,83%
